Data reported in ChEMBL document CHEMBL1158040, “Biological activities and 3D QSAR studies of a series of Delisea pulchra (cf. fimbriata) derived natural products” (J Nat Prod, 2006).
≈ marks a conversion by molar mass, not a printed value. Calls of active or inactive are those of the source. The rule behind the calls is not given here.

How the values were obtained:
KB [1] = test: Cytotoxicity against vinblastine-resistant human KB cells; type: functional; settings: read-out: ED50 (the source's name)
In short: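 The vinblastine-resistant KB-V1 line was tested both with and without added vinblastine in the cultured tumour-cell cytotoxicity panel. Results are reported as ED50.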

[2] = biological target: Human immunodeficiency virus type 1 reverse transcriptase (Human immunodeficiency virus 1, UniProt Q72547); test: Inhibition of HIV1 RT at 200 uM
In short: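 HIV-1 reverse transcriptase inhibition was measured in an ELISA-based system.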

Escherichia coli [3] = test: Antimicrobial activity against Escherichia coli at 5 ug; type: functional, organism-based
In short: (§1)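 Direct bioautography: each compound is spotted onto TLC plates and the solvent evaporated. The test organism is then grown directly on the plate. Growth inhibition is scored at the spot as active (+) or very active (++). Where a number is given, it is the radius in mm of the inhibition zone around the spot.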

Plasmodium falciparum [4] = test: Antimalarial activity against chloroquine-sensitive Plasmodium falciparum D6; type: functional, organism-based
In short: (§2)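 In vitro growth inhibition of Plasmodium falciparum clones D6 (chloroquine-sensitive) and W2 (chloroquine-resistant); IC50 reported in μg/mL.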

Micrococcus luteus [5] = test: Antimicrobial activity against Micrococcus luteus at 5 ug; type: functional, organism-based; in short: as §1
Penicillium oxalicum [6] = test: Antimicrobial activity against Penicillium oxalicum at 0.01 ug; type: functional; settings: read-out: IZ; in short: as §1
Micrococcus luteus [7] = test: Antimicrobial activity against Micrococcus luteus at 1 ug; type: functional, organism-based; in short: as §1
Micrococcus luteus [8] = test: Antimicrobial activity against Micrococcus luteus at 0.1 ug; type: functional, organism-based; in short: as §1
[9] = Inhibition of TK assessed as residual activity at 200 ug/ml
In short: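 The enzyme was tyrosine kinase p56lck, with test compounds at 200 μg/mL. The read-out is the remaining enzyme activity.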

Penicillium oxalicum [10] = test: Antimicrobial activity against Penicillium oxalicum at 10 ug; type: functional; settings: read-out: IZ; in short: as §1
Plasmodium falciparum [11] = test: Antimalarial activity against chloroquine-resistant Plasmodium falciparum W2; type: functional, organism-based; in short: as §2
Penicillium oxalicum [12] = test: Antimicrobial activity against Penicillium oxalicum at 1 ug; type: functional; settings: for zone of inhibition at 1 µg/disc: read-out: IZ; in short: as §1
Bacillus subtilis [13] = test: Antimicrobial activity against Bacillus subtilis at 5 ug; type: functional, organism-based; in short: as §1
Penicillium oxalicum [14] = test: Antimicrobial activity against Penicillium oxalicum at 5 ug; type: functional; settings: read-out: IZ; in short: as §1
Micrococcus luteus [15] = test: Antimicrobial activity against Micrococcus luteus at 10 ug; type: functional, organism-based; in short: as §1
LNCaP = test: Cytotoxicity against human LNCAP cells; type: functional; settings: read-out: ED50 (the source's name)
Lu1 = test: Cytotoxicity against human Lu1 cells; type: functional; settings: read-out: ED50 (the source's name)
Escherichia coli [16] = test: Antimicrobial activity against Escherichia coli at 10 ug; type: functional, organism-based; in short: as §1
Bacillus subtilis [17] = test: Antimicrobial activity against Bacillus subtilis at 10 ug; type: functional, organism-based; in short: as §1
ZR-75-1 = test: Cytotoxicity against human ZR-75-1 cells; type: functional; settings: read-out: ED50 (the source's name)
KB [18] = test: Cytotoxicity against vinblastine-sensitive human KB cells; type: functional; settings: read-out: ED50 (the source's name)
Escherichia coli [19] = test: Antimicrobial activity against Escherichia coli at 1 ug; type: functional, organism-based; in short: as §1
KB [20] = test: Cytotoxicity against human KB cells; type: functional; settings: read-out: ED50 (the source's name)
[21] = Selectivity index, ratio of IC50 for human KB cells to IC50 for Plasmodium falciparum D6; type: toxicity, cell-based; settings: KB cells versus Plasmodium falciparum D6, read-out: Ratio IC50
In short: (§3)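 Plasmodium falciparum clones were assayed in vitro: D6 (chloroquine-sensitive) and W2 (chloroquine-resistant). IC50 is in μg/mL. The selectivity index is the ratio of the antimalarial to the cytotoxic activity.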

Escherichia coli [22] = test: Antimicrobial activity against Escherichia coli at 0.1 ug; type: functional, organism-based; in short: as §1
Bacillus subtilis [23] = test: Antimicrobial activity against Bacillus subtilis at 1 ug; type: functional, organism-based; in short: as §1
[24] = Cytotoxicity against human MEL-2 cells; type: functional; settings: MEL2, read-out: ED50 (the source's name)
[25] = Cytotoxicity against human U373 cells; type: functional, U-373MG ATCC; settings: U373 MG, read-out: ED50 (the source's name)
Plasmodium falciparum [26] = test: Antimalarial activity against chloroquine-sensitive Plasmodium falciparum D6 at 10 ug/ml; type: functional
[27] = Cytotoxicity against human Col1 cells; type: functional; settings: read-out: ED50 (the source's name)
[28] = Cytotoxicity against human BCA1 cells; type: functional; settings: read-out: ED50 (the source's name)
P388 = test: Cytotoxicity against mouse P388 cells; type: functional; settings: read-out: ED50 (the source's name)
A-431 = test: Cytotoxicity against human A431 cells; type: functional; settings: read-out: ED50 (the source's name)
HT-1080 = test: Cytotoxicity against human HT1080 cells; type: functional; settings: read-out: ED50 (the source's name)
[29] = Selectivity index, ratio of IC50 for human KB cells to IC50 for Plasmodium falciparum W2; type: toxicity, cell-based; settings: KB cells versus Plasmodium falciparum W2, read-out: Ratio IC50; in short: as §3
Penicillium oxalicum [30] = test: Antimicrobial activity against Penicillium oxalicum at 0.1 ug; type: functional; settings: read-out: IZ; in short: as §1
Bacillus subtilis [31] = test: Antimicrobial activity against Bacillus subtilis at 0.1 ug; type: functional, organism-based; in short: as §1
[32] = Inhibition of PKC

Compound	EC50 (KB [1])	Activity (Escherichia coli [3])	IC50 (Plasmodium falciparum [4])	Activity (Micrococcus luteus [5])	Activity (Micrococcus luteus [7])	Activity (Micrococcus luteus [8])	zone of inhibition at 10 µg/disc (Penicillium oxalicum [10])	Activity (Bacillus subtilis [13])	zone of inhibition at 5 µg/disc (Penicillium oxalicum [14])	Activity (Micrococcus luteus [15])	EC50 (LNCaP)	EC50 (Lu1)	Activity (Escherichia coli [16])	Activity (Bacillus subtilis [17])	EC50 (ZR-75-1)	EC50 (KB [18])	Activity (Escherichia coli [19])	EC50 (KB [20])	Activity (Escherichia coli [22])	Activity (Bacillus subtilis [23])	other results
CCC[C@@H](O)C1=C(Br)C(=C(Br)Br)OC1=O	9.5 µg/mL (≈ 23.5 µM)	Active	2.8 µg/mL (≈ 6.92 µM)	Active	Active	Active	20 mm	Active	23 mm	Active	6.7 µg/mL (≈ 16.5 µM)	1.7 µg/mL (≈ 4.2 µM)	Active	Active	0.3 µg/mL (≈ 0.741 µM)	0.6 µg/mL (≈ 1.48 µM)	inactive	0.5 µg/mL (≈ 1.23 µM)	inactive	Active	IC50 [2]: 700 µM; zone of inhibition at 0.01 µg/disc (Penicillium oxalicum [6]): 4 mm; Activity [9]: 4.5%; IC50 (Plasmodium falciparum [11]): > 10 µg/mL; zone of inhibition at 1 µg/disc (Penicillium oxalicum [12]): 17 mm; selectivity ratio [21]: < 1
CCCCC1=C(Br)/C(=C/Br)OC1=O	> 20 µg/mL	inactive	–	Active	Active	inactive	3 mm	inactive	3 mm	Active	7.3 µg/mL (≈ 23.5 µM)	> 20 µg/mL	Active	Active	10.2 µg/mL (≈ 32.9 µM)	> 20 µg/mL	inactive	> 20 µg/mL	inactive	inactive	EC50 [24]: 5.3 µg/mL (≈ 17.1 µM); Activity (Penicillium oxalicum [12]): inactive; EC50 [25]: 10 µg/mL (≈ 32.3 µM); Activity (Plasmodium falciparum [26]): >50%; EC50 [27]: > 20 µg/mL; EC50 [28]: 9.8 µg/mL (≈ 31.6 µM); EC50 (P388): > 5 µg/mL; EC50 (A-431): > 20 µg/mL; EC50 (HT-1080): 2.2 µg/mL (≈ 7.1 µM)
C=C[C@H]1CN2CC[C@H]1C[C@H]2[C@H](O)c1ccnc2ccc(OC)cc12 [QUININE]	–	–	0.011 µg/mL (≈ 0.0339 µM)	–	–	–	–	–	–	–	–	–	–	–	–	–	–	> 20 µg/mL	–	–	selectivity ratio [29]: > 700; IC50 (Plasmodium falciparum [11]): 0.029 µg/mL (≈ 0.0894 µM); selectivity ratio [21]: > 1830
CCC[C@@H](O)C1=C(Br)/C(=C/I)OC1=O	0.3 µg/mL (≈ 0.804 µM)	Active	6.8 µg/mL (≈ 18.2 µM)	Active	Active	inactive	20 mm	Active	18 mm	Active	< 0.1 µg/mL	1.3 µg/mL (≈ 3.49 µM)	Active	Active	0.3 µg/mL (≈ 0.804 µM)	4.1 µg/mL (≈ 11 µM)	Active	0.4 µg/mL (≈ 1.07 µM)	inactive	inactive	IC50 [2]: 700 µM; Activity [9]: 4.2%; IC50 (Plasmodium falciparum [11]): > 10 µg/mL; zone of inhibition at 1 µg/disc (Penicillium oxalicum [12]): 12 mm; zone of inhibition at 0.1 µg/disc (Penicillium oxalicum [30]): 4 mm; Activity (Bacillus subtilis [31]): inactive; selectivity ratio [21]: < 1
CCCCCCC(=O)C(Br)=C(Br)Br	> 20 µg/mL	inactive	–	Active	inactive	–	10 mm	inactive	5 mm	Active	> 20 µg/mL	> 20 µg/mL	inactive	inactive	> 20 µg/mL	> 20 µg/mL	inactive	> 20 µg/mL	inactive	inactive	EC50 [24]: > 20 µg/mL; Activity (Penicillium oxalicum [12]): inactive; EC50 [25]: > 20 µg/mL; Activity (Plasmodium falciparum [26]): >50%; EC50 [27]: > 20 µg/mL; EC50 [28]: > 20 µg/mL; EC50 (P388): > 5 µg/mL; EC50 (A-431): > 20 µg/mL; IC50 [32]: ≥ 200 µM; EC50 (HT-1080): > 20 µg/mL
